Assay outcomes (PubChem)
MC4R barr agon = human MC4R agonism via beta-arrestin | P32245 | activation, % at 8.9 µM | AID 540308 | hit rate 0.98% among 360,000 | U2OS MC4R beta-arrestin complementation, luminescence; percent of melanotan II response, DMSO zero;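 active = activation above a per-plate cutoff, the mean activation of sample wells on that plate plus 3 SD, cut at about 8% in these data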
Exocytosis inh = blocks lytic granule exocytosis; TALL-104 LAMP-1 surface exposure, flow cytometry; cells stimulated with thapsigargin and PMA; inhibition, % at 10 µM; hit rate 0.66% among 360,000; AID 651702;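 active = inhibition above about 55%, limit read from the data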
iPSC survival up = increases survival of single human iPS cells; survival enhancement, % at 20 µM; hit rate 0.044% among 360,000; hiPSC single-cell survival, ATPlite luminescence; 100% = ROCK inhibitor wells, 0% = DMSO; AID 602274; in the data active = survival enhancement above about 18%;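 note: cells exposed to compounds for 16 hours before the ATP read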
ABCB6 inh MLPCN = blocks the human ABCB6 transporter. K562-ABCB6 porphyrin accumulation, flow cytometry, 1 h; stronger effect = lower value. AID 602162. hit rate 0.19% among 360,000. Q9NP58. fluorescence ratio to DMSO, % at 10 µM;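 active = fluorescence ratio to DMSO below 75%, the collection mean minus 3 SD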;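 note: signal is porphyrin accumulated inside mitochondria; 100% equals median channel fluorescence of DMSO control wells; lower ratio means ABCB6 inhibition with less porphyrin fluorescence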
Target sequence (Q9NP58 whole entry, looked up): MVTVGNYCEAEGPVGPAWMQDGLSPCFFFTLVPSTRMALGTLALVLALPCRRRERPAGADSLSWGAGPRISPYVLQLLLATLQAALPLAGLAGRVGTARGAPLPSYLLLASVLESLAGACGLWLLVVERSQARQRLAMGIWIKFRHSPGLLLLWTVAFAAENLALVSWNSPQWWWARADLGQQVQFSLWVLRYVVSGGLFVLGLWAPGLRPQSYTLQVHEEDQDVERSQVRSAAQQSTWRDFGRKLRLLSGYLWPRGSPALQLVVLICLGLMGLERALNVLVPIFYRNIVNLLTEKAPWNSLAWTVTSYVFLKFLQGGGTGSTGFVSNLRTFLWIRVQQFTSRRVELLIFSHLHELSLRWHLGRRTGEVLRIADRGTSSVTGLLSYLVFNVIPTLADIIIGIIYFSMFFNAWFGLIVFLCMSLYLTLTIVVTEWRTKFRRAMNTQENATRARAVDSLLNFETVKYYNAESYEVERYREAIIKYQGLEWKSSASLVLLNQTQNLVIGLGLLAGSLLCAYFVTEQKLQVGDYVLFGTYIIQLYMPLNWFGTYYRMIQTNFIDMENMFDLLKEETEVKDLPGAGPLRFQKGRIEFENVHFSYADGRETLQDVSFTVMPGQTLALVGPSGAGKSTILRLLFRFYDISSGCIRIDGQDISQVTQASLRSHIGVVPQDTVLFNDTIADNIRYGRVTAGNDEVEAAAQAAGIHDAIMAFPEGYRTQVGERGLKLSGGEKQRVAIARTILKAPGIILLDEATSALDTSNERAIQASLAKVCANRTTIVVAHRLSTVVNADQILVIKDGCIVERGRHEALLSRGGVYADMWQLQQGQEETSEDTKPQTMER
Tb MetRS inh = blocks T. brucei methionyl-tRNA synthetase activity | purified T. brucei MetRS, ATP depletion, Kinase-Glo luminescence | inhibition, % at 11.9 µM | hit rate 0.4% among 360,000 | AID 624268;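 active = inhibition above a per-plate cutoff of the control wells' mean inhibition plus 3 SD, cut at about 5.5% in these data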;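 note: 0% = DMSO wells median and 100% = median of wells with control inhibitor compound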
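Assay system: T. brucei methionyl-tRNA synthetase, purified | Medium: HEPES buffer with MgCl2, KCl, DTT, spermine, BSA, pyrophosphatase | Compound: 11.9 µM single point | Incubation: 15 min enzyme-compound preincubation, 2 h reaction, 10 min detection, 25 °C | Measured by: Kinase-Glo luciferase luminescence reporting remaining unconsumed ATP | Measure: % inhibition normalized to control-well medians | Replication: Singlicate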
MC4R antag cAMP = blocks human MC4R cAMP signaling. P32245. MC4R-expressing cells, MTII-stimulated cAMP, LANCE TR-FRET. inhibition, % at 6.5 µM. hit rate 0.48% among 360,000;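 active = inhibition above its plate's cutoff, the mean of tested wells on that plate plus 3 SD, cut at about 29% in these data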;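 note: 0% = Melanotan II alone and 100% = Melanotan II plus saturating MCL0020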
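System: U2OS cells stably expressing human melanocortin 4 receptor (MC4R). Reagent: Melanotan II challenge after compound preincubation. Doses: 6.5 µM. Times: 30-min compound, 1-h challenge, 1-h detection, room temperature. Measured by: TR-FRET with Eu-cAMP and labeled anti-cAMP, 671 nm. Replicates: singlicate.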
MC4R barr ag = human MC4R beta-arrestin agonism confirmation. shares compounds with MC4R barr agon. U2OS MC4R beta-arrestin recruitment, luminescence; scaled DMSO 0%, Melanotan II 100%. activation, % at 8.9 µM. hit rate 31% among 2,400. AID 602192;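 active = mean activation across replicates above the hit cutoff set in the earlier primary screen, cut at about 8% in these data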
MOR DOR agonist = OPRM1-OPRD1 heterodimer agonism counter-screen; shares compounds with MC4R barr agon; U2OS PathHunter beta-arrestin, beta-gal luminescence; percent of deltorphin B response, DMSO zero; activation, % at 9.2 µM; hit rate 5.8% among 2,400; AID 602194;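 active = mean activation across replicates exceeds the hit threshold derived in the earlier primary screen, cut at about 18% in these data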;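 note: 100% = deltorphin B at 0.9 µM final and 0% = DMSO alone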
* hit, by the source's call; . = no result shown. A selection: hits, their analogues and other compounds. The true share with any hit is near 2.6%.

SMILES	MC4R barr agon	Exocytosis inh	iPSC survival up	ABCB6 inh MLPCN	Tb MetRS inh	MC4R antag cAMP	MC4R barr ag	MOR DOR agonist
O=C(Nc1ccc(C(=O)OC[C@@H]2CCCN3CCCC[C@H]23)cc1)c1cccc(Br)c1	12.2*	-18.1	3.0	103.0	-0.2	5.7	7.5	8.0
CCOc1ccc(S(=O)(=O)N2CCc3ccccc3C2)cc1	-1.8	-5.9	0.5	96.0	-0.2	0.0	.	.
COc1cccc(C(=O)Nc2ccc(-c3nc4ccccc4o3)c(O)c2)c1	11.0*	2.6	1.2	100.0	-0.2	-1.4	4.2	3.6
CCOC(=O)[C@]12CCCC=C1N(Cc1ccc3c(c1)OCO3)C(=O)[C@H](CC(=O)NCc1ccc(C)o1)C2	.	7.6	-0.6	98.0	0.1	.	.	.
CC(=O)c1cc2c(cc1NC(=O)CN1CCN(c3cccc(C(F)(F)F)c3)CC1)OCO2	16.3*	-0.3	-1.0	95.0	-0.5	3.4	-1.8	3.1
COc1ccc(-c2cc3ccccc3oc2=O)cc1NC(=O)c1ccc([N+](=O)[O-])o1	-1.4	-2.6	-0.4	112.0	0.0	4.8	.	.
O=C(COc1ccc2c(c1)OCO2)Nc1ccc2c(c1)oc1ccccc12	22.2*	0.2	3.2	104.0	-0.4	-0.1	21.0*	3.1
Cc1ccc2c(c1)C1CN(C)CCC1N2C(=O)COc1ccc(N(C)C(=O)c2ccccc2)cc1 (stereo unspecified)	-0.5	-0.3	-0.6	103.0	-0.7	4.2	.	.
Cc1ccc(CS(=O)(=O)c2ncn[nH]2)cc1	-3.7	-0.3	2.3	100.0	0.1	-3.1	.	.
CCN(CC)S(=O)(=O)c1ccc2[nH]c(=O)cc(C(=O)Nc3cccc(C(C)=O)c3)c2c1	2.2	-2.2	-0.6	103.0	0.7	14.2	.	.
COCCCNC(=O)CSc1nc2cc(C(=O)NCCOC)ccc2c(=O)n1Cc1ccc2c(c1)OCO2	0.0	5.5	-0.7	102.0	-1.1	4.9	.	.
CC(CC(=O)Nc1ccc2c(c1)c(=O)n(C)n2-c1ccc2ccccc2c1)C(F)(F)F (stereo unspecified)	9.7*	-3.1	-0.8	105.0	-0.3	-22.4	-2.1	5.4
O=C(/C=C/c1ccc(OCCCF)cc1)NCc1ccc(Cl)cc1	15.2*	-4.7	-1.3	93.0	-1.3	-1.4	2.5	4.4
O=C(CN1CCOCC1)Nc1cccc(C(=O)Nc2cccc(C(F)(F)F)c2)c1	-2.9	1.6	0.2	87.0	0.2	3.0	.	.
NC(=O)Cn1c(=O)n(CCCC(=O)NC2CCN(Cc3ccccc3)CC2)c(=O)c2ccccc21	0.3	-1.0	-2.6	98.0	-1.4	1.0	.	.
Cc1ccc(C(=O)N(Nc2nc3ccccc3s2)C(=O)c2ccc(C)cc2)cc1	24.6*	-1.3	1.4	83.0	-0.8	7.9	13.6*	6.0
COCCN1C(=O)C(CC(=O)Nc2ccc(C(C)=O)cc2)SC1=Nc1ccccc1 (stereo unspecified)	-0.3	-1.4	0.5	94.0	-0.2	7.2	.	.
O=C(NCc1ccccc1)c1cc(C2CCCCN2C(=O)c2ccccc2)on1 (stereo unspecified)	-1.3	-1.0	5.3	101.0	-0.1	6.3	.	.
O=C(/C=C/c1ccc(Cl)cc1)Nc1ccccc1N1CCOCC1	9.7*	-0.4	-1.7	96.0	-0.3	2.3	3.4	2.4
COc1ccc(-c2nc(-c3ccc(NC(=O)c4ccc(Br)o4)cc3)no2)cc1OC	44.9*	-1.4	-4.7	96.0	-1.0	0.0	21.6*	45.7*
COc1ccc(C(=O)C2CCCN(C(=O)c3cccnc3OC)C2)c(C)c1 (stereo unspecified)	-2.1	1.1	-0.2	99.0	-0.8	0.6	.	.
O=C(CCCc1ccccc1)Nc1ccnn1C1CCN(Cc2ccc(Cl)cc2)CC1	1.1	3.1	-0.1	99.0	-0.2	2.9	.	.
